The RNAGym collection of RNA variant scans (doi:10.1038/s41586-018-0170-7)

B1: tRNA (parent)
chain: GUUCCGUUGGCGUAAUGGUAACGCGUCUCCCUCCUAAGGAGAAGACUGCGGGUUCGAGUCCCGUACGGAACG

Variants of: B1
Experiment: yeast fitness, log relative to wild type (ln ratio); higher = fitter; tRNA-Arg(CCU), competitive growth, 37 C, 1 M NaCl
Procedure, shortened: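 A combinatorial tRNA-Arg(CCU) variant library was carried on a HIS3 centromeric plasmid in BY4742 lacking the chromosomal gene, from two independent transformations. Pools grew 4 generations in SC-HIS at 30 °C, then ~6.5 generations (~26.5 h) in SC-HIS 1M NaCl at 37 °C, with three outputs per input. Variants were counted by 125 bp paired-end Illumina sequencing. Fitness is ln of each genotype's generations (OD-scaled log2 output/input frequency, inverse-variance weighted across replicates) over the wild-type's.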

Variant | yeast fitness (ln)
GUUCCUUUGGCGUAAUGGUAACGCGUUUCCCUCCUAAGGAGACGAUUGCGGGUUCGAGUCCCGUACGGGUCG [G6U C27U A43C C46U A69G A70U] | -0.245
ACUCCGUUGGCGUAAUGGUAACGCGUCUCCCUCCUAAGGAGAAGACUGCGGGUUCGAGUCCCGUAUGGAUUG [G1A U2C C66U A70U C71U] | -0.106
GGUCCAUUGGCGUAAUGGUAACGCGUUUCCCUCCUAAGGAGAAGAUUGCGGGUUCGAGUCCCGUAAGGGAUG [U2G G6A C27U C46U C66A A69G C71U] | -0.325
GGUCCAUUGGCGUAAUGGUAACGCGUCUCCCUCCUAAGGAGAAGAUUGCGGGUUCGAGUCCCGUACGGAUUG [U2G G6A C46U A70U C71U] | -0.449
GUUCCAUUGGCGUAAUGGUAACGCGUUUCCCUCCUAAGGAGACGACUGCGGGUUCGAGUCCCGUACGGAACG [G6A C27U A43C] | -0.131
AUUCCGUUGGCGUAAUGGUAACGCGUCUCCCUCCUAAGGAGAAGACUGCGGGUUCGAGUCCCGUAUGGAGCG [G1A C66U A70G] | -0.107
GCUCCUUUGGCGUAAUGGUAACGCGUCUCCCUCCUAAGGAGACGACUGCGGGUUCGAGUCCCGUACGGAGUG [U2C G6U A43C A70G C71U] | -0.185
AGUCCUUUGGCGUAAUGGUAACGCGUCUCCCUCCUAAGGAGAAGAUUGCGGGUUCGAGUCCCGUAUGGGGUG [G1A U2G G6U C46U C66U A69G A70G C71U] | -0.244
AUUCCGUUGGCGUAAUGGUAACGCGUUUCCCUCCUAAGGAGACGACUGCGGGUUCGAGUCCCGUAUGGGAUG [G1A C27U A43C C66U A69G C71U] | -0.343
GGUCCGUUGGCGUAAUGGUAACGCGUCUCCCUCCUAAGGAGACGACUGCGGGUUCGAGUCCCGUAUGGAUUG [U2G A43C C66U A70U C71U] | -0.351
AGUCCAUUGGCGUAAUGGUAACGCGUUUCCCUCCUAAGGAGACGACUGCGGGUUCGAGUCCCGUAUGGAGCG [G1A U2G G6A C27U A43C C66U A70G] | -0.337
GCUCCAUUGGCGUAAUGGUAACGCGUUUCCCUCCUAAGGAGAAGAUUGCGGGUUCGAGUCCCGUACGGGAUG [U2C G6A C27U C46U A69G C71U] | -0.172
GCUCCUUUGGCGUAAUGGUAACGCGUCUCCCUCCUAAGGAGAAGACUGCGGGUUCGAGUCCCGUAAGGAUUG [U2C G6U C66A A70U C71U] | -0.105
ACUCCUUUGGCGUAAUGGUAACGCGUCUCCCUCCUAAGGAGACGAUUGCGGGUUCGAGUCCCGUAAGGAGCG [G1A U2C G6U A43C C46U C66A A70G] | -0.000562
GGUCCGUUGGCGUAAUGGUAACGCGUUUCCCUCCUAAGGAGAAGAUUGCGGGUUCGAGUCCCGUAUGGGUCG [U2G C27U C46U C66U A69G A70U] | -0.392
GGUCCUUUGGCGUAAUGGUAACGCGUCUCCCUCCUAAGGAGAAGACUGCGGGUUCGAGUCCCGUACGGGACG [U2G G6U A69G] | -0.176
GUUCCGUUGGCGUAAUGGUAACGCGUCUCCCUCCUAAGGAGACGACUGCGGGUUCGAGUCCCGUAAGGGAUG [A43C C66A A69G C71U] | -0.226
GCUCCGUUGGCGUAAUGGUAACGCGUUUCCCUCCUAAGGAGACGACUGCGGGUUCGAGUCCCGUAAGGAGCG [U2C C27U A43C C66A A70G] | -0.0848
ACUCCUUUGGCGUAAUGGUAACGCGUUUCCCUCCUAAGGAGACGACUGCGGGUUCGAGUCCCGUACGGAACG [G1A U2C G6U C27U A43C] | -0.181

Variant | yeast fitness (ln)
AGUCCUUUGGCGUAAUGGUAACGCGUCUCCCUCCUAAGGAGACGACUGCGGGUUCGAGUCCCGUAAGGGGUG [G1A U2G G6U A43C C66A A69G A70G C71U] | -0.412
AUUCCUUUGGCGUAAUGGUAACGCGUUUCCCUCCUAAGGAGAAGAUUGCGGGUUCGAGUCCCGUAUGGGUUG [G1A G6U C27U C46U C66U A69G A70U C71U] | -0.4
GGUCCUUUGGCGUAAUGGUAACGCGUCUCCCUCCUAAGGAGACGAUUGCGGGUUCGAGUCCCGUACGGGGCG [U2G G6U A43C C46U A69G A70G] | -0.183
AUUCCUUUGGCGUAAUGGUAACGCGUUUCCCUCCUAAGGAGAAGAUUGCGGGUUCGAGUCCCGUAUGGAUUG [G1A G6U C27U C46U C66U A70U C71U] | -0.438
AGUCCGUUGGCGUAAUGGUAACGCGUUUCCCUCCUAAGGAGACGACUGCGGGUUCGAGUCCCGUAAGGGAUG [G1A U2G C27U A43C C66A A69G C71U] | -0.297
AGUCCGUUGGCGUAAUGGUAACGCGUCUCCCUCCUAAGGAGAAGAUUGCGGGUUCGAGUCCCGUACGGGGUG [G1A U2G C46U A69G A70G C71U] | -0.457
GGUCCAUUGGCGUAAUGGUAACGCGUCUCCCUCCUAAGGAGAAGACUGCGGGUUCGAGUCCCGUACGGGUUG [U2G G6A A69G A70U C71U] | -0.264
GGUCCUUUGGCGUAAUGGUAACGCGUUUCCCUCCUAAGGAGAAGAUUGCGGGUUCGAGUCCCGUAUGGAACG [U2G G6U C27U C46U C66U] | -0.147
GUUCCUUUGGCGUAAUGGUAACGCGUUUCCCUCCUAAGGAGACGAUUGCGGGUUCGAGUCCCGUAUGGAGCG [G6U C27U A43C C46U C66U A70G] | -0.255
AGUCCUUUGGCGUAAUGGUAACGCGUCUCCCUCCUAAGGAGACGACUGCGGGUUCGAGUCCCGUACGGGUUG [G1A U2G G6U A43C A69G A70U C71U] | -0.428
AGUCCAUUGGCGUAAUGGUAACGCGUUUCCCUCCUAAGGAGACGACUGCGGGUUCGAGUCCCGUAUGGAUUG [G1A U2G G6A C27U A43C C66U A70U C71U] | -0.536
GGUCCAUUGGCGUAAUGGUAACGCGUUUCCCUCCUAAGGAGAAGAUUGCGGGUUCGAGUCCCGUACGGGAUG [U2G G6A C27U C46U A69G C71U] | -0.174
GUUCCAUUGGCGUAAUGGUAACGCGUCUCCCUCCUAAGGAGACGACUGCGGGUUCGAGUCCCGUAUGGGUCG [G6A A43C C66U A69G A70U] | -0.3
GGUCCGUUGGCGUAAUGGUAACGCGUUUCCCUCCUAAGGAGACGACUGCGGGUUCGAGUCCCGUAAGGAAUG [U2G C27U A43C C66A C71U] | -0.238
GGUCCUUUGGCGUAAUGGUAACGCGUCUCCCUCCUAAGGAGACGAUUGCGGGUUCGAGUCCCGUAUGGGGCG [U2G G6U A43C C46U C66U A69G A70G] | -0.267
GGUCCUUUGGCGUAAUGGUAACGCGUCUCCCUCCUAAGGAGACGACUGCGGGUUCGAGUCCCGUACGGAAUG [U2G G6U A43C C71U] | -0.17
GUUCCUUUGGCGUAAUGGUAACGCGUUUCCCUCCUAAGGAGAAGACUGCGGGUUCGAGUCCCGUAUGGAACG [G6U C27U C66U] | -0.321
AGUCCAUUGGCGUAAUGGUAACGCGUCUCCCUCCUAAGGAGACGAUUGCGGGUUCGAGUCCCGUAUGGAACG [G1A U2G G6A A43C C46U C66U] | -0.23
